The text below walks through data of ChEMBL document CHEMBL4138082 (Eur J Med Chem, 2017).

The test system of one series is PC-3. Put plainly: Antiproliferative activity against human PC3 cells after 72 hrs by MTT assay. Type of series: functional, cell-based. The following applies: PC-3, 72 h. The method in brief:
(§1)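 MTT assay. Cells were seeded and grown 24 h at 37 °C in 5% CO2, then exposed to compound or left untreated for 72 h. MTT (5 mg/mL stock) was added for 4 h and the formazan dissolved in DMSO. OD was read at 570 nm. IC50 is the concentration giving 50% growth inhibition, reported as mean ± SD of three independent experiments. Vehicle reference was 0.1% DMSO.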
(Formazan colour is commonly taken as a measure of viable cells.)

A further series has as its system HT-29. The series can be described thus: Antiproliferative activity against human HT-29 cells after 72 hrs by MTT assay. Type of series: functional, cell-based. The following applies: HT-29, 72 h. An outline of the steps: as §1
Another series concerns HepG2. The series can be described thus: Antiproliferative activity against human HepG2 cells after 72 hrs by MTT assay. Type of series: functional, cell-based. The following applies: HepG2, 72 h. The method in brief: as §1
In another series the test system is L02. Put plainly: Cytotoxicity against human L02 cells assessed as reduction in cell viability after 72 hrs by MTT assay. The following applies: L02, 72 h. Type of series: cell-based. An outline of the steps: as §1
The nature of series [1]: Selectivity index, ratio of IC50 for human L02 cells to IC50 for human HepG2 cells. Type of series: toxicity. The following applies: L02 cells and HepG2 cells, read-out: Ratio IC50. The method in brief: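 MTT assay: cells grown 24 h at 37 °C, 5% CO2, then exposed 72 h; MTT (5 mg/mL) added for 4 h, formazan dissolved in DMSO, OD read at 570 nm. Vehicle 0.1% DMSO. Three independent experiments.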

For orientation: IC50 means the concentration that inhibits the measured activity by half. For `C[C@H]1CCC/C=C/[C@@H]2C[C@H](O)C[C@H]2[C@H](OC(=O)CCC(=O)OCCOc2no[n+]([O-])c2S(=O)(=O)c2ccccc2)/C=C/C(=O)O1`, the IC50 in the series on PC-3 came out at 120 nM; in the series with HT-29 it was 230 nM; with HepG2 it was 510 nM; in the series with L02, 5000 nM. The selectivity ratio in series [1] came to 10.
Consider `C[C@H]1CCC/C=C/[C@@H]2C[C@H](OC(=O)CCCC(=O)OCCCOc3no[n+]([O-])c3S(=O)(=O)c3ccccc3)C[C@H]2[C@H](O)/C=C/C(=O)O1`, for which the IC50 with PC-3 was found to be 160 nM; in the series with HT-29, 1600 nM; in the series on HepG2, 750 nM; with L02, 6700 nM. The selectivity ratio in series [1] is 9.
The matching figures for `C[C@H]1CCC/C=C/[C@@H]2C[C@H](OC(=O)CCC(=O)O)C[C@H]2[C@H](O)/C=C/C(=O)O1`: 1600 nM, 6300 nM, 1600 nM, 9500 nM and 6.
Regarding `O=c1[nH]cc(F)c(=O)[nH]1` [FLUOROURACIL], the half-inhibitory concentration (IC50) with HT-29 turned out to be 4900 nM.
Regarding `C[C@H]1CCC/C=C/[C@@H]2C[C@H](OC(=O)CCC(=O)OCCOc3no[n+]([O-])c3S(=O)(=O)c3ccccc3)C[C@H]2[C@H](O)/C=C/C(=O)O1`, the IC50 worked out at 140 nM in the series with PC-3, 460 nM with HT-29, 910 nM in the series on HepG2 and 5200 nM in the series with L02. Further, in series [1], the selectivity ratio was determined as 6.
`O=C(O)CCC(=O)OCCOc1no[n+]([O-])c1S(=O)(=O)c1ccccc1`: the IC50 in the series on PC-3 is 3800 nM; in the series on HT-29 it was above 10000 nM; with HepG2, above 10000 nM; in the series on L02, 36000 nM.
Take `O=C(O)c1ccccc1C(=O)OCCOc1no[n+]([O-])c1S(=O)(=O)c1ccccc1`: the IC50 in the series with PC-3 is 9900 nM; with HT-29, above 10000 nM; with HepG2, above 10000 nM; in the series with L02 it was 37000 nM.
In the case of `C[C@H]1CCC/C=C/[C@@H]2C[C@H](OC(=O)CCC(=O)OCCCOc3no[n+]([O-])c3S(=O)(=O)c3ccccc3)C[C@H]2[C@H](O)/C=C/C(=O)O1`, the IC50 was determined as 730 nM with PC-3, 910 nM in the series on HT-29, 1300 nM in the series with HepG2 and 7800 nM in the series on L02. Moreover, in series [1], the selectivity ratio was found to be 6.
The matching figures for `O=C(O)CCCC(=O)OCCOc1no[n+]([O-])c1S(=O)(=O)c1ccccc1`: 5100 nM, above 10000 nM, 4000 nM, 32000 nM and 8.
Turning to `C[C@H]1CCC/C=C/[C@@H]2C[C@H](OC(=O)c3ccccc3C(=O)OCCOc3no[n+]([O-])c3S(=O)(=O)c3ccccc3)C[C@H]2[C@H](O)/C=C/C(=O)O1`, the IC50 with PC-3 amounted to 64 nM; in the series with HT-29, 280 nM; with HepG2, 540 nM; in the series on L02, 5900 nM. The selectivity ratio in series [1] is 11.
The matching figures for `C[C@H]1CCC/C=C/[C@@H]2C[C@H](OC(=O)c3ccccc3C(=O)OCCCOc3no[n+]([O-])c3S(=O)(=O)c3ccccc3)C[C@H]2[C@H](O)/C=C/C(=O)O1`: 95 nM, 300 nM, 620 nM, 5400 nM and 9.
As for `O=C(O)c1ccccc1C(=O)OCCCOc1no[n+]([O-])c1S(=O)(=O)c1ccccc1`, the IC50 in the series on PC-3 was 4900 nM; in the series with HT-29, above 10000 nM; in the series on HepG2 it was above 10000 nM; in the series with L02, 40000 nM.
For `C[C@H]1CCC/C=C/[C@@H]2C[C@H](O)C[C@H]2[C@H](OC(=O)c2ccccc2C(=O)OCCOc2no[n+]([O-])c2S(=O)(=O)c2ccccc2)/C=C/C(=O)O1`, the IC50 worked out at 110 nM in the series on PC-3, 400 nM with HT-29, 820 nM in the series on HepG2 and 5700 nM with L02. The selectivity ratio in series [1] is 7.
The matching figures for `C[C@H]1CCC/C=C/[C@@H]2C[C@H](OC(=O)c3ccccc3C(=O)OCCCOc3no[n+]([O-])c3S(=O)(=O)c3ccccc3)C[C@H]2[C@H](OC(=O)c2ccccc2C(=O)OCCCOc2no[n+]([O-])c2S(=O)(=O)c2ccccc2)/C=C/C(=O)O1`: 1300 nM, 4400 nM, 4000 nM, 9800 nM and 2.
Consider `C[C@H]1CCC/C=C/[C@@H]2C[C@H](O)C[C@H]2[C@H](O)/C=C/C(=O)O1` [BREFELDIN A], for which the IC50 in the series on PC-3 is 68 nM; in the series with HT-29, 160 nM; with HepG2 it was 350 nM; in the series with L02, below 0.4 nM.
For the compound `C[C@H]1CCC/C=C/[C@@H]2C[C@H](O)C[C@H]2[C@H](OC(=O)CCC(=O)OCCCOc2no[n+]([O-])c2S(=O)(=O)c2ccccc2)/C=C/C(=O)O1`, the IC50 in the series with PC-3 was 250 nM; in the series on HT-29, 790 nM; with HepG2 it was 730 nM; in the series with L02, 6900 nM. Further, the selectivity ratio in series [1] came out at 9.
The matching figures for `C[C@H]1CCC/C=C/[C@@H]2C[C@H](O)C[C@H]2[C@H](OC(=O)c2ccccc2C(=O)OCCCOc2no[n+]([O-])c2S(=O)(=O)c2ccccc2)/C=C/C(=O)O1`: 150 nM, 860 nM, 620 nM, 5900 nM and 10.
The matching figures for `C[C@H]1CCC/C=C/[C@@H]2C[C@H](O)C[C@H]2[C@H](OC(=O)CCCC(=O)OCCCOc2no[n+]([O-])c2S(=O)(=O)c2ccccc2)/C=C/C(=O)O1`: 95 nM, 5700 nM, 1800 nM, 6700 nM and 4.
Regarding `O=C(O)CCC(=O)OCCCOc1no[n+]([O-])c1S(=O)(=O)c1ccccc1`, the IC50 is above 10000 nM with PC-3, above 10000 nM in the series with HT-29, 6400 nM in the series on HepG2 and 29000 nM in the series on L02. In series [1], the selectivity ratio was 5.
Consider `O=C(O)CCCC(=O)OCCCOc1no[n+]([O-])c1S(=O)(=O)c1ccccc1`, for which the IC50 with PC-3 was 3300 nM; in the series with HT-29, above 10000 nM; in the series on HepG2, above 10000 nM; with L02, 35000 nM.
Take `C[C@H]1CCC/C=C/[C@@H]2C[C@H](OC(=O)CCC(=O)OCCCOc3no[n+]([O-])c3S(=O)(=O)c3ccccc3)C[C@H]2[C@H](OC(=O)CCC(=O)OCCCOc2no[n+]([O-])c2S(=O)(=O)c2ccccc2)/C=C/C(=O)O1`: the IC50 with PC-3 was determined as 120 nM; in the series with HT-29, 1200 nM; in the series on HepG2 it was 840 nM; in the series on L02, 7200 nM. The selectivity ratio in series [1] is 9.
